From ChEMBL document CHEMBL1828498, “Identification and characterization of a novel integrin-linked kinase inhibitor” (J Med Chem, 2011) come the findings set out here.

For orientation: IC50 means the point on the concentration scale where inhibition reaches its midpoint.

Test [1] addresses T1, Scaffold protein ILK (Homo sapiens) (UniProt Q13418).
T1 sequence (whole entry): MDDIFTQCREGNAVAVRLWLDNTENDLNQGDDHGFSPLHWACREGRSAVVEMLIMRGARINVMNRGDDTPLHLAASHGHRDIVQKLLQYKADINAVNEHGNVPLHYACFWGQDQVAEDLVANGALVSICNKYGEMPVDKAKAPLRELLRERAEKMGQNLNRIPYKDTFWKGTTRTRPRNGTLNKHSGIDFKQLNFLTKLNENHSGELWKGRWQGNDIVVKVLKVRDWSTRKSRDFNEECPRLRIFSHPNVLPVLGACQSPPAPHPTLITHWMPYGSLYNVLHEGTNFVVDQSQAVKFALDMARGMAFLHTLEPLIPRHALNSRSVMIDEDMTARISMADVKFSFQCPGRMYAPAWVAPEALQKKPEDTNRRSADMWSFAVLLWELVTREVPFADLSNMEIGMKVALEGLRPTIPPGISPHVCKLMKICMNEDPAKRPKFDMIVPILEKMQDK
Description: Inhibition of ILK in human PC3 cells expressing constitutively active ILK assessed as decrease in phosphorylated ERK1/2 concentration by Western blot analysis. In kind it is cell-based. The settings on record: PC-3. An outline of the steps: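 Stable PC-3 clones expressing GFP-CA-ILK (G418 250 μg/mL selection, GFP sorting) treated 24 h in 5% FBS medium. Phospho-ERK1/2 and phospho-p38 detected by immunoblot with ECL. Representative of three experiments.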
Background: In western blotting, separated proteins are transferred to a membrane and probed.

Test [2] has as its system Mus musculus. Put plainly: Decrease in phosphorylation of GSK3-beta in human PC3 cells xenografted nude mouse tumor lysate at 25 mg/kg, po administered for 35 days by Western blot analysis. Also on record: dose 25 mg/kg. In kind it is functional, organism-based. The settings on record: Neoplasm, PC-3. Put shortly:
(§1)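 Male NCr athymic nude mice, 5–7 weeks, with s.c. PC-3 xenografts (0.5 × 10^6 cells in 50% Matrigel), dosed by oral gavage once daily for 35 days. Vehicle 0.5% methylcellulose, 0.1% Tween 80 in water, 10 μL/g. Tumors snap-frozen at sacrifice; three tumors per group immunoblotted.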
In general terms: A xenograft is tissue or cells of one species grown in another, often human tumour cells in immunodeficient mice.

In test [3] the target is Tyrosine-protein kinase ZAP-70 (Homo sapiens) (UniProt P43403). Description: Inhibition of ZAP70 at 5 uM assessed as remaining activity.
Sequence of Tyrosine-protein kinase ZAP-70 (Homo sapiens) (P43403 whole entry): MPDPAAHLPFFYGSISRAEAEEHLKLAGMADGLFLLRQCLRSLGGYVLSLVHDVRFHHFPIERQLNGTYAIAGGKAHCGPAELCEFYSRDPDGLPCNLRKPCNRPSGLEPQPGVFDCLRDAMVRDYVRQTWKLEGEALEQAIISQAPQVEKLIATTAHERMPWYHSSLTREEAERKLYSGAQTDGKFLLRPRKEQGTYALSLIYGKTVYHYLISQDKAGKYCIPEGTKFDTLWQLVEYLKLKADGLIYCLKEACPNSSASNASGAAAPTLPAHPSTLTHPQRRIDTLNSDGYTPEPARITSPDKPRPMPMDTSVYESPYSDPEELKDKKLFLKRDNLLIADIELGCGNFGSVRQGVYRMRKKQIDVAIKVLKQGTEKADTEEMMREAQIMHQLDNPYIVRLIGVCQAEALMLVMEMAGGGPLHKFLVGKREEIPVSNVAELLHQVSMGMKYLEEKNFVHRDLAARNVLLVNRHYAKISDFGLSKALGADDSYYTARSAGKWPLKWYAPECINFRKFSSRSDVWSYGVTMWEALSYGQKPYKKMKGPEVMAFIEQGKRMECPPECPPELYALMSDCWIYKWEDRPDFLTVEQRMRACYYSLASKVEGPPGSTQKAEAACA
Test [4] relates to SK-BR-3. Description: Reduction in HER2 concentration in human SKBR3 cells after 24 hrs by Western blot analysis. In kind it is functional, cell-based. Put shortly:
(§2)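 PC-3 versus stable PC-3/CA-ILK, or SKBR3 versus transient SKBR3/CA-ILK (electroporation, used 48 h after), treated 24 h in 5% FBS medium; immunoblotting with ECL; representative of three experiments.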

The test system of test [5] is PC-3. Description: Reduction in YB-1 concentration in human PC3 cells expressing constitutively active ILK after 24 hrs by Western blot analysis. The test is classed as functional, cell-based. An outline of the steps: as §2
Test [6] concerns SK-BR-3. Put plainly: Antiproliferative activity against human SKBR3 cells assessed as suppression of cell viability by MTT assay. In kind it is functional, cell-based. Put shortly:
(§3)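 Cancer lines seeded 5000/well and nonmalignant PrEC/MEC 8000/well in 10% FBS, 24 h before treatment. Compound exposure 24 h in 5% FBS medium, 0.1% final DMSO. MTT (0.25 mg/mL) for 1 h at 37°C, dye solubilized in DMSO, absorbance read at 570 nm. Mean ± SD, n = 6.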
Background: Tetrazolium assays rely on reduction of a dye to a coloured formazan, in cell work by metabolically active cells.

The target in test [7] is Ribosomal protein S6 kinase beta-1 (Homo sapiens) (UniProt P23443). Put plainly: Inhibition of p70S6K in human PC3 cells assessed as decrease in phosphorylated S6 by Western blot analysis. In kind it is cell-based. The settings on record: PC-3. An outline of the steps: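 PC-3 cells (parental, or stable GFP-CA-ILK clones selected with G418 250 μg/mL and GFP sorting) exposed 24 h in 5% FBS medium; SDS lysis, immunoblot at 1:1000 primary, ECL; representative of three experiments.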
Sequence of Ribosomal protein S6 kinase beta-1 (Homo sapiens) (P23443 whole entry, looked up): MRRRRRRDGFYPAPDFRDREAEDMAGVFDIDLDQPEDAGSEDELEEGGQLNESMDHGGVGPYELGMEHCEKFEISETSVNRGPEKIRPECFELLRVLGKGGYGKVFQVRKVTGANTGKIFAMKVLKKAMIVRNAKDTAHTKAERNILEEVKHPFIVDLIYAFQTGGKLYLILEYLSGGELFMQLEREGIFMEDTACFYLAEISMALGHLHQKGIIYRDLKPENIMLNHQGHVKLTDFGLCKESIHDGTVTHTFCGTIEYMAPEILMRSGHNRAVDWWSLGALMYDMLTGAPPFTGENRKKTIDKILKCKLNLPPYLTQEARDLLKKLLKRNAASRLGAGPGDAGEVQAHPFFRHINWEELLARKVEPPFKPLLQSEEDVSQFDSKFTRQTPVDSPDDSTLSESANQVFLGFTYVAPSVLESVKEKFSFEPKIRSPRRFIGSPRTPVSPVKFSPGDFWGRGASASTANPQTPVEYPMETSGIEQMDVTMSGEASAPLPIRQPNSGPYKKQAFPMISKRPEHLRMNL

Test [8] has as its target Inhibitor of nuclear factor kappa-B kinase subunit beta (Homo sapiens) (UniProt O14920). Put plainly: Inhibition of IKK-beta at 5 uM assessed as remaining activity. Put shortly: (§4)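 Panel of 20 recombinant kinases, profiled by a commercial vendor.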
For test [9], the system named is Mus musculus. Put plainly: Decrease in phosphorylation of YB-1 in human PC3 cells xenografted nude mouse tumor lysate at 25 mg/kg, po administered for 35 days by Western blot analysis. The settings on record: Neoplasm, PC-3. The test is classed as functional, organism-based. Set-up: dose 25 mg/kg. An outline of the steps:
as §1

The test system of test [10] is SK-BR-3. Put plainly: Reduction in YB-1 concentration in human SKBR3 cells after 24 hrs by Western blot analysis. The test is classed as functional, cell-based. Put shortly:
as §2

For test [11], the target named is T1, Scaffold protein ILK (Homo sapiens). Description: Inhibition of ILK in human PC3 cells assessed as decrease in MLC phosphorylation by Western blot analysis. In kind it is cell-based. The following applies: PC-3. An outline of the steps:
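PC-3 and MDA-MB-231 cells exposed 24 h in 5% FBS medium across a concentration series. Phospho-GSK3β (Ser9) and phospho-MLC (Thr18/Ser19) detected by immunoblot: SDS lysis, primary 1:1000 at 4°C for 2 h, HRP secondary, ECL. Representative of three experiments.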

In test [12] the target is Hepatocyte growth factor receptor (Homo sapiens) (UniProt P08581). Put plainly: Inhibition of Met at 5 uM assessed as remaining activity. Put shortly:
as §4

Test [13] has as its system MDA-MB-231. Description: Antiproliferative activity against human MDA-MB-231 cells assessed as suppression of cell viability by MTT assay. The test is classed as functional, cell-based. Put shortly:
as §3

Test [14] concerns PC-3. Put plainly: Induction of apoptosis in human PC3 cells assessed as early apoptotic cells at 1 uM by annexin V/PI staining (reference value: 5.6%). The test is classed as functional.
The subject of test [15] is Mus musculus. Description: Inhibition of phosphorylation of Ser-437-Akt in human PC3 cells xenografted nude mouse tumor lysate at 25 mg/kg, po administered for 35 days by Western blot analysis. The settings on record: Neoplasm, PC-3. Also on record: dose 25 mg/kg. The test is classed as functional, organism-based. Put shortly: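 Tumors harvested at terminal sacrifice after 35 days of daily oral dosing, snap-frozen and stored at -80°C; lysates immunoblotted, three representative tumors per group.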

Test [16] relates to PC-3. Put plainly: Induction of apoptosis in human PC3 cells assessed as early apoptotic cells at 2 uM by annexin V/PI staining (reference value: 5.6%). The test is classed as functional.
The test system of test [17] is PC-3. Put plainly: Induction of change in cell cycle distribution in human PC3 cells up to 2 uM after 48 hrs by flow cytometry. In kind it is functional, cell-based. Put shortly:
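Treated PC-3 cells harvested, fixed in 100% ethanol, stained 30 min at 37°C in the dark with 80 μg/mL PI, 100 μg/mL RNase, 0.1% Triton X-100. Phase distribution by flow cytometry. Mean ± SD, n = 3. Methods give 48 h exposure; the figure legend gives 24 h in 5% FBS.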

Test [18] relates to SK-BR-3. Put plainly: Reduction in EGFR mRNA expression in human SKBR3 cells after 24 hrs by RT-PCR analysis. The test is classed as functional, cell-based. Put shortly:
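PC-3, PC-3/CA-ILK, SKBR3 and SKBR3/CA-ILK cells treated 24 h in 5% FBS medium; total RNA from 1 × 10^6 cells by Trizol, 1 μg reverse-transcribed, then PCR with gene-specific primers and β-actin reference.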

For test [19], the system named is 3-phosphoinositide dependent protein kinase-2, PDK2. Put plainly: Inhibition of PDK2 in human PC3 cells assessed as Akt Ser-473 dephosphorylation by Western blot analysis. In kind it is functional, cell-based. The settings on record: PC-3. An outline of the steps:
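Cells exposed 24 h in 5% FBS medium, final DMSO 0.1%; lysed in 1% SDS/10 mM EDTA/50 mM Tris pH 8.1, equal protein on SDS-PAGE, nitrocellulose, primary antibody 1:1000 at 4°C for 2 h, HRP secondary 1:5000, ECL detection; blots representative of three independent experiments.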

Calls of active or inactive are those of the source. The rule behind the calls is not given here.

Sequence of Inhibitor of nuclear factor kappa-B kinase subunit beta (Homo sapiens) (O14920 whole entry): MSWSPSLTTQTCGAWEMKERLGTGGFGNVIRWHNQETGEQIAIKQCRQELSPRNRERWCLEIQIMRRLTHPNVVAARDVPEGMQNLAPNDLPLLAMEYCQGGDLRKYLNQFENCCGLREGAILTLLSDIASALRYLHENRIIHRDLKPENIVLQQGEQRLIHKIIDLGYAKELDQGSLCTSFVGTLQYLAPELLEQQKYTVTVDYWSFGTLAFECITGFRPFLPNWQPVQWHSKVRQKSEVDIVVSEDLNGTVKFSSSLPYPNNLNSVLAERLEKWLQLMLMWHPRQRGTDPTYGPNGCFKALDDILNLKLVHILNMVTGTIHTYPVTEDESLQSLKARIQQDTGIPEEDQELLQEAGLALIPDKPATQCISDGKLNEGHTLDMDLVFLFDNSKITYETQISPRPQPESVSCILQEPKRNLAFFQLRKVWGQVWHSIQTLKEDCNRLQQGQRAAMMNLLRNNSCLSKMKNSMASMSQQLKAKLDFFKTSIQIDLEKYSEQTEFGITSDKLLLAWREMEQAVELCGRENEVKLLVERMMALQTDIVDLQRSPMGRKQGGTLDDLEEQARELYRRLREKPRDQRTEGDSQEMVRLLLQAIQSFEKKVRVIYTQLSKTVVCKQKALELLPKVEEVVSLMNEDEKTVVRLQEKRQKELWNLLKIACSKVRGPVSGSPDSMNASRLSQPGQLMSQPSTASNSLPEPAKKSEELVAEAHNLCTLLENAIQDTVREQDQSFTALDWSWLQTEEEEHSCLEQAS
Sequence of Hepatocyte growth factor receptor (Homo sapiens) (P08581 whole entry): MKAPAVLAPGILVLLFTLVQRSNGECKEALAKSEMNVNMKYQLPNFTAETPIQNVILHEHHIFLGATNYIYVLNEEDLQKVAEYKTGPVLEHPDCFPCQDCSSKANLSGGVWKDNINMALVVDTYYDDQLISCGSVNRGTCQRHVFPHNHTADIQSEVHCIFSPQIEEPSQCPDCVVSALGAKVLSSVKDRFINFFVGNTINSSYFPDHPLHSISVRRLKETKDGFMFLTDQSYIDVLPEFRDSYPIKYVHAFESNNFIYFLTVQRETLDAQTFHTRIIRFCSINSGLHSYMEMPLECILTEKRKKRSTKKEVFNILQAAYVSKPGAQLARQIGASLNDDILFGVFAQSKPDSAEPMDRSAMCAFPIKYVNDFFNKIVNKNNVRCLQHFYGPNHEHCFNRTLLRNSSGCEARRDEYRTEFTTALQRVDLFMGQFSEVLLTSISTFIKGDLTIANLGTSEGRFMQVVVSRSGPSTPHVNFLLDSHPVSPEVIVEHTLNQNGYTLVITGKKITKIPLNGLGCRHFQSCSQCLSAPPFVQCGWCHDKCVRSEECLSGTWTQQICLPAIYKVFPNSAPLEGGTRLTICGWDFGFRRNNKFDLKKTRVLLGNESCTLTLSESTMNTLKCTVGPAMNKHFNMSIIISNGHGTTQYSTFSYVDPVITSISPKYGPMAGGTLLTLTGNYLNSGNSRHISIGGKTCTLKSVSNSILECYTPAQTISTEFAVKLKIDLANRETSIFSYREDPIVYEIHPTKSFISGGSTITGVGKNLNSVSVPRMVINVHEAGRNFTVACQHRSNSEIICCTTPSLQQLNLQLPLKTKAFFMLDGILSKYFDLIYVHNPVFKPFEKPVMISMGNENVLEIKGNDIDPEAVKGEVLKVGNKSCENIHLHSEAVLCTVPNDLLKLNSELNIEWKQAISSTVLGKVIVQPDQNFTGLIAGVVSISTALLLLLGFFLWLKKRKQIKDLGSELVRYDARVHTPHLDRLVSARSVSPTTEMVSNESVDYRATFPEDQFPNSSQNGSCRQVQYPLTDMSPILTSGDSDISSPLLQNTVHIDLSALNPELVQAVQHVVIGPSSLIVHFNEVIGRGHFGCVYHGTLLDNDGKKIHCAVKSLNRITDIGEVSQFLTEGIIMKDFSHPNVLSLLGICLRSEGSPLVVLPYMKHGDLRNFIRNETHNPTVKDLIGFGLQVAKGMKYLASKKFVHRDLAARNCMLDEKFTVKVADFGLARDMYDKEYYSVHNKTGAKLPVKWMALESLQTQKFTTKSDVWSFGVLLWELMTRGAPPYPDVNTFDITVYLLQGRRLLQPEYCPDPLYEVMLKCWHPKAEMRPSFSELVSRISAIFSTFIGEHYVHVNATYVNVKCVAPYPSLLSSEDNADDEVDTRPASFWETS

As to `CNC(=O)CCc1cc(-c2ccc(-c3ccc(C(F)(F)F)cc3)cc2)n(-c2ccc(N3CCNCC3)cc2)n1`, the inhibition entry in test [1] is “inactive”. Further, the result in test [2] and in test [9] was Active. Further, the Activity in test [3] is 104%; in test [4] it was “Dose-dependent effect”; in [8], 102%; in test [10], “Dose-dependent effect”; in test [12], 110%; in test [14], 6.3%. The Activity entry is “Dose-dependent effect” in test [15], 7.1% in [16] and “Dose-dependent effect” in [18]. Besides, the result in test [5] and in test [17] was inactive. Besides, the IC50 in test [6] was found to be 1.8 µM; in test [13], 1 µM. Besides, the inhibition result in test [7] and in [11] was “Active” throughout. Also, the inhibition entry in test [19] is “Dose-dependent effect”.
